Published values from different studies.
Compare with care: the assays were run in different laboratories.
Target: Hormonally up-regulated neu tumor-associated kinase (HUNK, Homo sapiens, UniProt P57058)
Sequence (P57058 1-714, as in one of the studies): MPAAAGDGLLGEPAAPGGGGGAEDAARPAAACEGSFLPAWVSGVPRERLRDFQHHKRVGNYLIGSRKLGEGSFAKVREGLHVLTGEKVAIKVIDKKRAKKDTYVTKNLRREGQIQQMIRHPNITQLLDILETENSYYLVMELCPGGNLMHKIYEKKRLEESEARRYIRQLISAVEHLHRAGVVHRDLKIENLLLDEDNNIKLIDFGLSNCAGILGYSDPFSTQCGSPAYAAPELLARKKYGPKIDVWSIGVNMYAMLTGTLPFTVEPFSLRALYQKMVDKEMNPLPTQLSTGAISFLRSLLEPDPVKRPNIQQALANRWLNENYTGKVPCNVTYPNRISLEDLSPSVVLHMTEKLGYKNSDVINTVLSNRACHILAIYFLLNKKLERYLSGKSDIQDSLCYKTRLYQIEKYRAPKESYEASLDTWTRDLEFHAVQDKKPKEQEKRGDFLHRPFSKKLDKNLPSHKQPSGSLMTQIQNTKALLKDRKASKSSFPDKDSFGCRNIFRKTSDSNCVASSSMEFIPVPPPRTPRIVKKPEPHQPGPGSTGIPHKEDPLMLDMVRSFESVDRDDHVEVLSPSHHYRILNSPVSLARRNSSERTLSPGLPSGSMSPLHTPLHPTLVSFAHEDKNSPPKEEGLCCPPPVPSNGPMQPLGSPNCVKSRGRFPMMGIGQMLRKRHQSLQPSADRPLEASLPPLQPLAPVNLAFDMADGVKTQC

COc1cnc(Nc2cccc(S(N)(=O)=O)c2)nc1N1CCN(c2ccccc2)CC1 gave a remaining binding of 74% (binding; competition with immobilised ligand; 1 µM).
For CCN1CCN(Cc2ccc(C(=O)Nc3ccc(C)c(Oc4ccc5c(c4)CC(=O)N5)c3)cc2C(F)(F)F)CC1, the remaining binding was 100% (binding; competition with immobilised ligand; 1 µM).
C[C@@H](c1ccc(-n2cnc3c(N)ncnc32)cc1)N1CCc2nn(C)c(Cc3ccccc3)c2C1=O has a remaining binding of 79% (binding; competition with immobilised ligand; 0.1 µM).
O=C(c1ccc(Nc2nccc(-c3cc4ccccc4s3)n2)cc1)N1CCC(N2CCCC2)CC1 gave a remaining binding of 100% (binding; competition with immobilised ligand; 1 µM).
For CN(C)c1nccc(-c2cnc3ncccn23)n1, the remaining binding was 83% (binding; 1 µM).
O=C(c1ccc(Nc2ncc(Cl)c(-c3ccc(Cl)s3)n2)cc1)N1CCC(N2CCCC2)CC1 gave a remaining binding of 100% (binding; competition with immobilised ligand; 1 µM).
O=C(NCC1CCOCC1)c1n[nH]cc1NC(=O)c1c(F)cccc1F gave a remaining binding of 100% (binding; competition with immobilised ligand; 1 µM).
The remaining binding of Cc1cnn2ncc(-c3ccnc(N(C)C)n3)c2c1 is reported as 100% (binding; 1 µM).
For Cc1nc(N2CC[C@@H](O)C2)ncc1-c1cc(C(F)(F)F)cc2[nH]ncc12, the remaining binding was 100% (binding; competition with immobilised ligand; 1 µM).
The remaining binding of CC1CCCN1c1nccc(-c2cnn3ncccc23)n1 (stereo not shown) is reported as 100% (binding; 1 µM).
The remaining binding of CSc1cccnc1N1CCN(Cc2nc3ccccc3[nH]2)CC1 is reported as 100% (cell-free assay; competition with immobilised ligand; 1 µM).
CNC(=O)[C@@H]1CC[C@@H](n2c(-c3ccc4cnccc4c3)nc3ccc(C(=O)NCc4cccc(C(N)=O)c4)cc32)C1 gave a remaining binding of 100% (binding; competition with immobilised ligand; 1 µM).
CCCOc1ccc([C@@H]2[C@@H](C(=O)O)[C@H](c3ccc4c(c3)OCO4)CN2CC(=O)Nc2c(CC)cccc2CC)cc1 gave a remaining binding of 70% (cell-free assay; competition with immobilised ligand; 1 µM).
The remaining binding of O=C(NCCCN1CCOCC1)c1ccc(Nc2nccc(-c3cc4ccccc4s3)n2)cc1 is reported as 100% (binding; competition with immobilised ligand; 1 µM).
The remaining binding of CN(C)c1ncc(F)c(-c2cnn3ncccc23)n1 is reported as 100% (binding; 1 µM).
Cc1cc(C)c(-n2ccn3nc(-c4cccnc4)cc23)cc1NC(=O)c1cc(C#N)cc(S(F)(F)(F)(F)F)c1 gave a remaining binding of 83% (cell-free assay; competition with immobilised ligand; 0.1 µM).
N[C@H]1CCN(c2nccc(-c3cnn4ncccc34)n2)C1 has a remaining binding of 82% (binding; 1 µM).
The remaining binding of O=C(NC[C@@H]1[C@H]2CN(C(=O)OCc3cc(C(F)(F)F)cc(C(F)(F)F)c3)C[C@@H]12)c1ccc2[nH]nnc2c1 is reported as 100% (cell-free assay; competition with immobilised ligand; 1 µM).
F[C@@H]1CCN(c2nccc(-c3cnn4ncccc34)n2)C1 gave a remaining binding of 0% (binding; 1 µM).
CN(c1ccnc(CNc2nc(Nc3ccc4c(c3)CC(=O)N4)ncc2C(F)(F)F)n1)S(C)(=O)=O has a remaining binding of 100% (cell-free assay; competition with immobilised ligand; 1 µM).
The remaining binding of C[C@@H]1CCN(c2nccc(-c3cnn4ncccc34)n2)C1 is reported as 100% (binding; 1 µM).
FC(F)(F)Oc1cccc(-c2cnc3ccc(-c4ccncc4)nn23)c1 has a remaining binding of 96% (cell-free assay; competition with immobilised ligand; 5 µM).
